Measured values from paper PMC4452124 (Toxicology research, 2014).
Read-outs that look alike come from different tables or passages of the source.

Assays:
[1] = target: T1, human BCRP (Homo sapiens, UniProt Q9UNQ0); experiment: biochemical
T1 sequence (Q9UNQ0 1-655): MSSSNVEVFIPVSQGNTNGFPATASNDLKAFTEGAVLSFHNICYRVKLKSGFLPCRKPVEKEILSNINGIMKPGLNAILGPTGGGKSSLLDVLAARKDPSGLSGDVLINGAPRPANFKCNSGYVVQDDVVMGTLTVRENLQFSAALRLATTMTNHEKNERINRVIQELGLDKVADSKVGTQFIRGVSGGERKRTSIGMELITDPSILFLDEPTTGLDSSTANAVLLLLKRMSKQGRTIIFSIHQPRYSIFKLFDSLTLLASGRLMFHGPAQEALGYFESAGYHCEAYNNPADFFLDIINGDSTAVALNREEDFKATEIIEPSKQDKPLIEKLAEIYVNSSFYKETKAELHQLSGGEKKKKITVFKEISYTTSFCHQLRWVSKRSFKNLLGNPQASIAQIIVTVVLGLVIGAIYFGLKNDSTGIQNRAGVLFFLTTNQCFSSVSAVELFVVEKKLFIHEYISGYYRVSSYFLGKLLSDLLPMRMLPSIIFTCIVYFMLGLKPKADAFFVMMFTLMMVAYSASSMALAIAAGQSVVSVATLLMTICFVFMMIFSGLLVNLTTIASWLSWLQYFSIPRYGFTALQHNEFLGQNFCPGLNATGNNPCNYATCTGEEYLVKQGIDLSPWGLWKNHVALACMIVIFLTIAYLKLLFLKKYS

[2] = target: T1, human BCRP; experiment: biochemical; remark: listed apart in the source
[3] = target: T2, BCRP in BeWo cells (Homo sapiens, UniProt Q9UNQ0)
T2 sequence (Q9UNQ0 1-655): T1 sequence (Q9UNQ0 1-655)

[4] = target: T1, human BCRP; experiment: BCRP ATPase assay, activation of baseline activity; type: biochemical; settings: absence of sulfasalazine
[5] = target: T1, human BCRP
[6] = alamarBlue cell viability, HEK cells expressing empty vector; type: cell-based; settings: human
[7] = system: BCRP (wild-type); experiment: alamarBlue cell viability, HEK cells expressing WT BCRP; type: cell-based; settings: human
[8] = system: BCRP (Q141K variant); experiment: alamarBlue cell viability, HEK cells expressing Q141K BCRP; type: cell-based; settings: human
[9] = target: T3, WT BCRP in HEK cells (Homo sapiens, UniProt Q9UNQ0); experiment: Hoechst 33342 fluorescent substrate transport assay in WT BCRP HEK cells; type: cell-based; settings: Hoechst 33342 7 μM
T3 sequence (Q9UNQ0 1-655): T1 sequence (Q9UNQ0 1-655)

[10] = target: T2, BCRP in BeWo cells; experiment: Intracellular zearalenone accumulation by ELISA in BeWo cells; type: cell-based; settings: zearalenone 10 μM, Ko143 1 μM
[11] = system: BCRP protein expression in BeWo cells; experiment: Western blot of BCRP protein in BeWo cells after zearalenone exposure; type: cell-based, human; settings: 48 h, 1 or 10 μM
Method in brief: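 BeWo choriocarcinoma cells grown in DMEM F-12 with 10% FBS and 1% penicillin-streptomycin at 37°C, 5% CO2, used at 80–90% confluence, then exposed to test compound (0, 1 or 10 μM). Lysate protein measured by BCA; 5 μg resolved on 4–12% Bis-Tris SDS gels and probed for BCRP (~72 kDa), with β-actin as loading control. Bands semi-quantified.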

[12] = target: T4, Bcrp (Mus musculus, UniProt Q7TMS5); experiment: Pilot study of plasma zearalenone in Bcrp-null versus wild-type mice; type: in vivo; settings: after oral dosing, pilot studies, data not shown
T4 sequence (Q7TMS5 1-657): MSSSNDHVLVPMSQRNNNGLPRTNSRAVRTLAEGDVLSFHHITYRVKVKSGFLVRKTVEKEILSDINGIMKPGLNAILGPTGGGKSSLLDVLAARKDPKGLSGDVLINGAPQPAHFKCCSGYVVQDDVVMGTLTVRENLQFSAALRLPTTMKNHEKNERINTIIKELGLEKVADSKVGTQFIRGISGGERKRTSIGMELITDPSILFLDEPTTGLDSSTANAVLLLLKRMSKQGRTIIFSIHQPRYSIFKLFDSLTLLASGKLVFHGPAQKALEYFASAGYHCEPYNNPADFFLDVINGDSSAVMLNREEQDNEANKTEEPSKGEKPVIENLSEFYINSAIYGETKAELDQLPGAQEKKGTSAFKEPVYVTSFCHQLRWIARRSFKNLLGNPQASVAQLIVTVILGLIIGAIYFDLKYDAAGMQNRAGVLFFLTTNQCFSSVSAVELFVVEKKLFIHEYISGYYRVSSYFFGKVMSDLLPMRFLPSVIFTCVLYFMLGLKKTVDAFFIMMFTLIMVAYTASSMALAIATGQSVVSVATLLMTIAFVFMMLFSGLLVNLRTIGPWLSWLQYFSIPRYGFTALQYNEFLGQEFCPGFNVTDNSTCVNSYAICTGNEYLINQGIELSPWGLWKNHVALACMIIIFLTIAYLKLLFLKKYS

[13] = Inhibitory Concentration (IC50) Vesicle Assay, Lucifer yellow (50 μM) transport, 2 min, 37°C
[14] = BeWo cells, Hoechst 33342 15 μM

| Structure (SMILES) | IC50 [1, 13] | IC50 [2] | Concentration that increased intracellular Hoechst 33342 fluorescence [3, 14] | further results |
| --- | --- | --- | --- | --- |
| Fc1ccc([C@]2(Cn3cncn3)O[C@H]2c2ccccc2Cl)cc1 (racemic) [Epoxiconazole, epoxiconazole] | 64.7 µM | > 100 µM | – | – |
| CC(C)(c1ccc(O)cc1)c1ccc(O)cc1 [Bisphenol A, bisphenol A] | 55.5 µM | > 100 µM | 50 µM | – |
| O=c1c(-c2ccc(O)cc2)coc2cc(O)cc(O)c12 [Genistein, genistein] | – | – | – | Concentration that stimulated baseline ATPase activity [4]: ≥ 0.01 µM; IC50 ([1]; Inhibitory Concentration (IC50) Vesicle Assay): 1.9 µM; Change in BCRP-mediated ATPase activity [5]: no change in ATPase activity was detected; Concentration that increased intracellular Hoechst 33342 fluorescence ([3]; human): ≥ 10 µM; Increase in retention of Hoechst 33342 ([3]; human): 50–100% |
| COc1ccc(C(c2ccc(OC)cc2)C(Cl)(Cl)Cl)cc1 [Methoxychlor, methoxychlor] | 38 µM | 5.2 µM | 100 µM | – |
| O=C1c2c(O)ccc(O)c2C(=O)c2c(NCCNCCO)ccc(NCCNCCO)c21 [Mitoxantrone, mitoxantrone, reference compound] | – | – | – | CC50 [6]: 0.34 µM; CC50 [7]: 3.19 µM; CC50 [8]: 1.14 µM |
| CCCCC(C#N)(Cn1cncn1)c1ccc(Cl)cc1 (stereo not drawn) [Myclobutanil, myclobutanil] | 62.7 µM | 79 µM | – | – |
| CCCN(CCOc1c(Cl)cc(Cl)cc1Cl)C(=O)n1ccnc1 [Prochloraz, prochloraz] | 18.7 µM | 42.6 µM | – | – |
| C#CCOS(=O)OC1CCCCC1Oc1ccc(C(C)(C)C)cc1 (stereo not drawn) [Propargite, propargite] | 31.8 µM | 2.6 µM | – | – |
| CCCC1COC(Cn2cncn2)(c2ccc(Cl)cc2Cl)O1 (stereo not drawn) [Propiconazole, propiconazole] | 51.3 µM | 63.6 µM | – | – |
| CC(C)(C)C(O)(CCc1ccc(Cl)cc1)Cn1cncn1 (stereo not drawn) [Tebuconazole, tebuconazole] | 41.1 µM | > 100 µM | – | – |
| CCC[CH2][Sn]([CH2]CCC)[CH2]CCC [Tributyltin, tributyltin] | – | – | ≥ 10 µM | IC50 ([1]; read-out: Inhibitory Concentration (IC50) Vesicle Assay, Lucifer yellow (50 μM) transport, 2 min, 37°C): 30.5 µM; Increase in retention of Hoechst 33342 ([3]; BeWo cells): 50–100% |
| C[C@H]1CCCC(=O)CCC/C=C/c2cc(O)cc(O)c2C(=O)O1 [Zearalenone, zearalenone] | 4.8 µM | 40.6 µM | 50 µM | CC50 at 72 h [6]: 45.6 µM; CC50 at 72 h [7]: 171 µM; CC50 at 72 h [8]: 40.6 µM; Concentrations that increased Hoechst accumulation [9]: 10 to 100 µM; Increase of intracellular zearalenone levels on BCRP inhibition with Ko143 [10]: 2.7 fold; Effect on BCRP protein expression [11]: did not alter BCRP protein expression; Plasma zearalenone levels, Bcrp-null mice compared to wild-types [12]: ~ 10 fold |
